A1 apoptosis 2 = blocks A1, raising caspase activity. MEF A1-2A-BIM cells, caspase-Glo luminescence, 3 h; percent of clofoctol response, DMSO zero. caspase activation, % (concentration not given with the values). 24,000 tested, under 10 active. AID 2465; in the data active = caspase activation above about 5.9%
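Material: A1-2A-BIM-expressing MEF cells. Buffer or medium: RPMI-1640 plus 10% FBS. Incubation: cells settled overnight, compound exposure 3 h at 37 °C, 5% CO2. Signal: Caspase-Glo 3/7 luminescence, 1 h at room temperature.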
T cruzi HTS = blocks T. cruzi growth inside host cells; intracellular Trypanosoma cruzi in host cells, plate reader; activity score (inhibition), % at 5.01 µM; 22,000 tested, 4.9% active; AID 651903; in the data active = activity score above about 55%;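 note: parasites and compound incubated about four days before reading; 0% = median of neutral control wells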
INS-1E rescue = INS-1E beta cell protection from cytokine death; AID 488910; protection from cytokine-induced ATP loss, % at 10 µM; 20,000 tested, 0.1% active; INS-1E cytokine-induced death, ATP luminescence, 48 h; normalised: neutral wells 0, positive control 100;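 active = mean replicate protection from cytokine-induced ATP loss at least 50% and at least 75% of replicates each reaching 50%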
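Assay system: INS-1E rat cells / Quantity: 8000 cells per well / Medium: RPMI without phenol red, 5% FBS / Probe or stimulus: three-cytokine cocktail (IFN-γ, TNF-α, IL-1β) / Dosing: one compound concentration, pin transfer / Timing: 48 h co-treatment, 10 min post-lysis read / Technique: CellTiter-Glo luminescence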
Numbers without * were called inactive; / = not tested or not shown. The full list was thinned out, with hits kept by preference.

SMILES	A1 apoptosis 2	T cruzi HTS	INS-1E rescue
O=C(CCCCCCC(=O)N/N=C/c1ccc(O)c(O)c1)NO	/	-8	16
C[C@H](CO)N1C[C@H](C)[C@H](CN(C)S(=O)(=O)c2ccc(F)cc2)Oc2ncc(C#Cc3cccc(F)c3)cc2C1=O	0	65*	/
Cc1nnc(Sc2ccc(/C=N/NC(=O)CCCCC(=O)NO)o2)n1C	0	-2	9
COC(=O)CCCCCCC(=O)N/N=C/c1ccccc1Cl	/	-23	0
C[C@@H]1CCCCO[C@@H](CN(C)Cc2ccc(C(F)(F)F)cc2)[C@@H](C)CN([C@H](C)CO)C(=O)c2cc(NC(=O)Nc3ccc(C(F)(F)F)cc3)ccc2O1	/	72*	-2
O=C(O)CCCCCCC(=O)N/N=C/c1ccc(O)cc1Br	-1	-15	3
COc1ccc(CN(C)C[C@@H]2Oc3ccc(NC(=O)Nc4ccccc4)cc3CC(=O)N([C@@H](C)CO)C[C@H]2C)cc1	0	/	/
C[C@H](CO)N1C[C@H](C)[C@H](CN(C)C)Oc2ncc(-c3cccc(C(F)(F)F)c3)cc2C1=O	1	81*	/
COc1ccc(S(=O)(=O)N(C)C[C@@H]2Oc3c(NC(=O)c4nc5ccccc5s4)cccc3C(=O)N([C@H](C)CO)C[C@H]2C)cc1	0	44	-37
Cc1cc(C(=O)Nc2cccc3c2O[C@@H](CN(C)C(=O)Nc2ccccc2)[C@@H](C)CN([C@H](C)CO)C3=O)n(C)n1	-1	61*	4
O=C(NO)c1cccc(C(=O)N/N=C/c2ccc(N3CCCC3)cc2)c1	-5	-12	-4
O=C(N/N=C/c1cccs1)c1ccccc1O	/	-14	-18
C[C@@H]1CCCCO[C@H](CN(C)Cc2ccc(Cl)c(Cl)c2)[C@@H](C)CN([C@@H](C)CO)C(=O)c2cc(NS(=O)(=O)c3ccc(F)cc3)ccc2O1	-1	/	/
Cc1ccc(S(=O)(=O)Nc2ccc3c(c2)C(=O)N([C@@H](C)CO)C[C@H](C)[C@@H](CN(C)Cc2ccc(Cl)c(Cl)c2)O3)cc1	/	32	0
C[C@H](CO)N1C[C@H](C)[C@H](CN(C)Cc2ccc3c(c2)OCO3)Oc2c(NC(=O)c3cnccn3)cccc2C1=O	/	1	1
C[C@H](CO)N1C[C@H](C)[C@@H](CN(C)S(=O)(=O)c2ccc(Oc3ccccc3)cc2)OCc2cnnn2CCCC1=O	0	73*	/
C[C@H](CO)N1C[C@H](C)[C@H](CN(C)C(=O)Nc2ccc(C(F)(F)F)cc2)Oc2ccc(NC(=O)Cn3cnnn3)cc2C1=O	0	-8	8
C[C@H]1CN([C@@H](C)CO)C(=O)c2cccc(NC(=O)Nc3ccc4c(c3)OCO4)c2O[C@H]1CN(C)Cc1ccc(C(F)(F)F)cc1	0	26	-11
C[C@@H]1CN([C@@H](C)CO)C(=O)Cc2cc(NS(=O)(=O)c3ccc(Cl)cc3)ccc2O[C@@H]1CN(C)Cc1ccc(-c2ccccc2)cc1	/	34	5
C[C@H](CO)N1C[C@H](C)[C@H](CN(C)Cc2ccc(Oc3ccccc3)cc2)Oc2c(NC(=O)Nc3ccc(C(F)(F)F)cc3)cccc2C1=O	/	62*	-111
COC(=O)CCCCCCC(=O)N/N=C/c1cc(Br)cc(Br)c1O	1	62*	14
O=C(N/N=C/c1cn(Cc2ccccc2)c2ccccc12)c1ccccn1	-3	-12	-5
C[C@H](CO)N1C[C@H](C)[C@H](CN(C)Cc2ccccc2)Oc2c(NC(=O)c3ccc(-c4nccs4)cc3)cccc2C1=O	/	-24	-3
C[C@H]1CN([C@@H](C)CO)C(=O)c2cc(NC(=O)Cc3cn(C)c4ccccc34)ccc2O[C@H]1CN(C)S(=O)(=O)c1ccc(Cl)cc1	1	67*	1
COC(=O)CCCCCCC(=O)N/N=C/c1ccc(Br)cc1	1	-13	27
SMILES	A1 apoptosis 2	T cruzi HTS	INS-1E rescue
C[C@H](CO)N1C[C@H](C)[C@H](CN(C)S(=O)(=O)c2cccs2)Oc2ncc(C#CCN(C)C)cc2C1=O	/	1	/
C[C@H](CO)N1C[C@H](C)[C@@H](CN(C)S(=O)(=O)c2ccc(Cl)cc2)Oc2c(NC(=O)Nc3ccccc3)cccc2C1=O	0	68*	1
C[C@@H]1CN([C@@H](C)CO)C(=O)Cc2cc(NC(=O)Cc3ccccc3)ccc2O[C@@H]1CN(C)Cc1ccc(C(=O)Nc2ccccc2N)cc1	0	77*	-14
C[C@@H]1CN([C@H](C)CO)C(=O)c2cc(N(C)C)ccc2O[C@H]1CN(C)Cc1ccc(C(=O)Nc2ccccc2N)cc1	/	63*	31
C[C@@H]1CN([C@@H](C)CO)C(=O)c2cccc(NC(=O)c3nc4ccccc4s3)c2O[C@@H]1CN(C)C(=O)Nc1ccc(F)cc1	/	7	-4
O=C(N/N=C/c1ccc(O)c(O)c1O)c1ccccc1O	-5	57*	-19
C[C@H]1CN([C@@H](C)CO)C(=O)Cc2cc(NC(=O)Nc3cccc4ccccc34)ccc2O[C@H]1CN(C)Cc1ccc(-c2ccccc2)cc1	/	4	-45
COc1ccc(S(=O)(=O)Nc2ccc3c(c2)CC(=O)N([C@@H](C)CO)C[C@H](C)[C@H](CN(C)Cc2ccccc2)O3)cc1	0	43	2
Cc1ccc(S(=O)(=O)Nc2ccc3c(c2)C(=O)N([C@H](C)CO)C[C@H](C)[C@@H](CN(C)Cc2ccc(-c4ccccc4)cc2)O3)cc1	/	-23	-3
C[C@H]1CN([C@@H](C)CO)C(=O)Cc2cc(NC(=O)Nc3cccc4ccccc34)ccc2O[C@@H]1CN(C)Cc1ccc(Oc2ccccc2)cc1	1	70*	-20
C[C@@H]1CN([C@H](C)CO)C(=O)c2cccc(NC(=O)c3ccncc3)c2O[C@@H]1CN(C)Cc1ccc2c(c1)OCO2	0	-8	-6
C[C@@H]1CN([C@H](C)CO)C(=O)c2cccc(NC(=O)Nc3ccc(C(F)(F)F)cc3)c2O[C@@H]1CN(C)Cc1ccc(C(F)(F)F)cc1	-1	89*	-37
Cn1cc(/C=N/NC(=O)CCCCCC(=O)NO)c2ccccc21	0	/	/
C[C@@H]1CN([C@H](C)CO)C(=O)Cc2cc(NC(=O)Cc3cn(C)c4ccccc34)ccc2O[C@@H]1CN(C)Cc1ccc(Cl)c(Cl)c1	1	69*	-40
CCn1c2ccccc2c2cc(/C=N/NC(=O)c3ccccc3O)ccc21	1	17	-3
Cc1ccc(S(=O)(=O)Nc2ccc3c(c2)CC(=O)N([C@H](C)CO)C[C@H](C)[C@@H](CN(C)Cc2ccc(C(=O)Nc4ccccc4N)cc2)O3)cc1	-1	/	/
CO[C@H]1O[C@H](CO)[C@@H](OC(=O)CCc2ccccc2)[C@H](OC(=O)c2cc3ccccc3[nH]2)[C@H]1OC(=O)c1cc2ccccc2[nH]1	0	/	/
C[C@H](CO)N1C[C@H](C)[C@H](CN(C)C(=O)Nc2ccc(C(F)(F)F)cc2)OCCCC[C@H](C)Oc2ccc(NS(=O)(=O)c3ccc(F)cc3)cc2C1=O	-2	/	/
C[C@H](CO)N1C[C@H](C)[C@H](CN(C)Cc2ccc(C(=O)Nc3ccccc3N)cc2)Oc2c(NC(=O)Nc3cccc4ccccc34)cccc2C1=O	0	/	/

Compound activity: PubChem BioAssay, Broad Institute
